Test results reported in the array DNA melting data of Ke et al. (doi:10.1101/2024.01.08.574731).

What was measured:
[1] = folding enthalpy; higher = less favourable; fluorescence melt of hairpins on a sequencing array, two-state fit; conditions: sodium 0.088 M
Procedure, shortened: (§1)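 Cy3 fluorescence of library hairpins on a sequenced MiSeq flow cell, with annealed Cy3 and quencher oligos, was imaged in 50 mM Na-HEPES pH 8.0, 25 mM NaCl in 2.5 °C steps up to 60 °C. Signals were normalised to pre-quench Cy3 and to control variants. Melting temperature and folding enthalpy came from bootstrapped two-state fits, inverse-variance combined over four replicates. Fitted temperatures were raised by 9.35 °C to match UV melts.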

[2] = melting temperature; fluorescence melt of hairpins on a sequencing array, two-state fit, raised by 9.35 °C to match UV melts; conditions: sodium 0.088 M
Procedure, shortened: as §1

Row | Sequence | folding enthalpy [1] | Tm [2]
1 | GGGGACGAAAGTCATCCC ((((((....)))..))) | -12.6 kcal/mol | 45.6 °C
2 | GCGGAACGAAAGTTGCGC (((.(((....))).))) | -35.6 kcal/mol | 67.9 °C
3 | GGTTAACGAAAGTTCACC (((.(((....))).))) | -31.3 kcal/mol | 43 °C
4 | GGGGTCGGAAACGACTCC ((.((((....)))).)) | -34.4 kcal/mol | 59.5 °C
5 | GCTAAGCGAAAGCGGAGC (((..((....))..))) | -20.3 kcal/mol | 57.2 °C
6 | GATCGTTCCGACGATC ((((((....)))))) | -40.9 kcal/mol | 56.1 °C
7 | CTAGAGAAATCTAG (((((....))))) | -7.95 kcal/mol | 26.2 °C
8 | GGTGTGCGAAAGCAAACC (((.(((....))).))) | -35.5 kcal/mol | 56 °C
9 | GATCCACTGGTGGATC ((((((....)))))) | -39.4 kcal/mol | 59.1 °C
10 | GCTCTCGGAAACAAGAGC (((((.(....).))))) | -33.6 kcal/mol | 40.2 °C
11 | GGGAGGGGAAACCTTCCC ((((.((....)).)))) | -25.1 kcal/mol | 50 °C
12 | GCGCTGACGAAAGTCCGC (((..(((....)))))) | -25.1 kcal/mol | 51 °C
13 | GGAATCGAAAGATATCC ((((((....))).))) | -13.4 kcal/mol | 29.1 °C
14 | GATTCTGGAAACAGAACC (.(((((....))))).) | -17.6 kcal/mol | 33.6 °C
15 | GATCATGTTGATGATC ((((((....)))))) | -41.2 kcal/mol | 48.4 °C
16 | GCAGAGCGAAAGCTTAGC ((..(((....)))..)) | -17.5 kcal/mol | 41.7 °C
17 | GCTGACGAAAGTCCTAGC ((((((....)))..))) | -17 kcal/mol | 34.3 °C
18 | GTGTGTCGAAAGACCAC (((.(((....)))))) | -28.9 kcal/mol | 54.5 °C
19 | TGAGCGAAAGCTCA (((((....))))) | -12.8 kcal/mol | 67.6 °C
20 | GCGTACGGAAACGTGCGC (((.(((....))).))) | -54.1 kcal/mol | 64.6 °C
21 | GATCCCAGTGGGGATC ((((((....)))))) | -32.7 kcal/mol | 62.3 °C
22 | AACAGGAAACTGTT (((((....))))) | -14.7 kcal/mol | 40.5 °C
23 | GCGTAGAAATACGC (((((....))))) | -25.1 kcal/mol | 55.2 °C

Row | Sequence | folding enthalpy [1] | Tm [2]
24 | GTGGAGCGAAAGCTGCAC (((.(((....))).))) | -34 kcal/mol | 62.4 °C
25 | GATCCGAGAGCGGATC ((((((....)))))) | -38.3 kcal/mol | 54.6 °C
26 | GCCCTGCGAAAGCCGTGC ((.(.((....)).).)) | -11.6 kcal/mol | 31.7 °C
27 | GTTCGGAAACGAAC (((((....))))) | -25.9 kcal/mol | 56 °C
28 | GATCTGACAACAGATC ((((((....)))))) | -36.6 kcal/mol | 46.5 °C
29 | GCTCCGCGAAAGCATAGC (((..((....))..))) | -10.1 kcal/mol | 33.1 °C
30 | GCTACAACGAAAGTTAGC (((..(((....)))))) | -18.6 kcal/mol | 33.4 °C
31 | GTCTTGGGAAACTAAGGC (.(((.(....).))).) | -19.4 kcal/mol | 29 °C
32 | GTCTTTGGAAACAAAGGC (.(((((....))))).) | -29.3 kcal/mol | 46.6 °C
33 | GTCTGAGGAAACTTAGAC ((((.((....)).)))) | -30.7 kcal/mol | 39.9 °C
34 | GACTACGGAAACGTAGCC (.(((((....))))).) | -14.1 kcal/mol | 44.5 °C
35 | GCCCCCGAAAGGGTCGGC ((((((....)))..))) | -17.1 kcal/mol | 50.4 °C
36 | GATCGGTCATCCGATC ((((((....)))))) | -39.7 kcal/mol | 59.4 °C
37 | GATCTGACTACAGATC ((((((....)))))) | -36.9 kcal/mol | 49.5 °C
38 | GTTGTCGGAAACGACAGC (.(((((....))))).) | -24 kcal/mol | 55.7 °C
39 | GACGTGGAAACACGTC ((((((....)))))) | -33.4 kcal/mol | 67.6 °C
40 | GGTTAAGGAAACTTAACC (((((((....))))))) | -38.5 kcal/mol | 52.7 °C
41 | GGTCGCGAAAGCGCAACC ((((((....)))..))) | -13.1 kcal/mol | 42.4 °C
42 | GCAGGGCGAAAGCACGGC ((.(.((....)).).)) | -33.9 kcal/mol | 65 °C
43 | GCAGTCGAAAGACTTTGC ((((((....)))..))) | -17.7 kcal/mol | 35.7 °C
44 | GATCCGTACCCGGATC ((((((....)))))) | -39 kcal/mol | 56.4 °C
45 | GATCCCCGCCGGGATC ((((((....)))))) | -40.3 kcal/mol | 57.7 °C
46 | GTGATTCGAAAGAACAC (((.(((....)))))) | -24.8 kcal/mol | 40.9 °C

Row | Sequence | folding enthalpy [1] | Tm [2]
47 | GGAGACCGAAAGGTGTCC (((.(((....))).))) | -40.8 kcal/mol | 58.9 °C
48 | GGCTTACCGAAAGGTGCC (((..(((....)))))) | -23.1 kcal/mol | 50.2 °C
49 | GCGCTACCGAAAGGTCGC (((..(((....)))))) | -30.8 kcal/mol | 51.4 °C
50 | GATCAGTTCCTGATC ((((((...)))))) | -42.9 kcal/mol | 50.9 °C
51 | GTACCGGGAAACCGGTGC (.(((((....))))).) | -19.1 kcal/mol | 57.1 °C
52 | GATCGGGTTCCGATC ((((((...)))))) | -39.1 kcal/mol | 56.8 °C
53 | GCCAATGGAAACACTGGC ((((.((....)).)))) | -31.9 kcal/mol | 41.9 °C
54 | GGCTTCGAAAGAAGTGCC ((((((....)))..))) | -16.1 kcal/mol | 42.6 °C
55 | GGGATACGAAAGTAACCC (((.(((....))).))) | -31.1 kcal/mol | 51.7 °C
56 | GAGCCCACGAAAGTGCTC (((..(((....)))))) | -16 kcal/mol | 35.8 °C
57 | GGGAGAGGAAACTTTCCC ((((.((....)).)))) | -27.3 kcal/mol | 42.1 °C
58 | CGAACGGAAACGTATCG ((((((....))).))) | -19.2 kcal/mol | 36.1 °C
59 | GCGGACGAAAGTCCACGC ((((((....)))..))) | -15.2 kcal/mol | 58.9 °C
60 | GCTTAGCGAAAGCCACGC ((.(.((....)).).)) | -8.56 kcal/mol | 22.5 °C
61 | GCCGTACGAAAGTATGGC (((.(((....))).))) | -42.8 kcal/mol | 61.4 °C
62 | GGTTAAGAAATTAACC ((((((....)))))) | -23.8 kcal/mol | 43.5 °C
63 | GTTACGGGAAACTGTAAC (((((.(....).))))) | -32.7 kcal/mol | 45.6 °C
64 | GCTGTCGAAAGACCTAGC ((((((....)))..))) | -15.7 kcal/mol | 36.5 °C
65 | GTGGGCGAAAGCCGCCAC ((((((....)))..))) | -13.3 kcal/mol | 42.3 °C
66 | GGACATGGAAACACGTCC ((((.((....)).)))) | -30 kcal/mol | 42.7 °C
67 | GGTATCGAAAGATTTACC ((((((....)))..))) | -27.8 kcal/mol | 28.5 °C
68 | GGCACCGGAAACGACGCC (((..((....))..))) | -29.9 kcal/mol | 42 °C
69 | GGCATGACGAAAGTCGCC (((..(((....)))))) | -28.3 kcal/mol | 52.6 °C

Row | Sequence | folding enthalpy [1] | Tm [2]
70 | GTTGTAGGAAACTACGAC ((.((((....)))).)) | -26 kcal/mol | 45.8 °C
71 | GCTTCGCGAAAGCTCAGC (((..((....))..))) | -13.4 kcal/mol | 44.5 °C
72 | GCACAGCGAAAGCTTTGC (((.(((....))).))) | -41.2 kcal/mol | 51.8 °C
73 | GCTAAGCGAAAGCGAAGC (((..((....))..))) | -26.7 kcal/mol | 63 °C
74 | CGCCCGGAAACGGTGCG ((((((....))).))) | -31.7 kcal/mol | 57.9 °C
75 | CGTCCGGAAACGGCCACG ((((((....)))..))) | -13 kcal/mol | 33.1 °C
76 | GTTTACCGAAAGGTTAAC (((.(((....))).))) | -24.9 kcal/mol | 43.7 °C
77 | GAATCGGGAAACCGATCC (.(((((....))))).) | -15.6 kcal/mol | 39 °C
78 | GGTTGGGGAAACCCAACC (((((((....))))))) | -36.8 kcal/mol | 66.4 °C
79 | GACAGGAAACTGTC (((((....))))) | -31.3 kcal/mol | 51.6 °C
80 | GCTCGGCGAAAGCTCAGC (((..((....))..))) | -11.9 kcal/mol | 44.7 °C
81 | GTACGCGGAAACGCACAC ((..(((....)))..)) | -13.8 kcal/mol | 33.1 °C
82 | GGATGTGGAAACGTATCC ((((..(....)..)))) | -22.3 kcal/mol | 35.1 °C
83 | GCGTAATTACGC ((((....)))) | -30 kcal/mol | 51.7 °C
84 | GAAGCCCGAAAGGGATTC (((.(((....))).))) | -42.4 kcal/mol | 61.4 °C
85 | GGGTGCTCGAAAGAGCCC (((..(((....)))))) | -17.7 kcal/mol | 52.6 °C
86 | GATCTGCTGTCAGATC ((((((....)))))) | -32.2 kcal/mol | 51.6 °C
87 | GCATCGCGAAAGCCATGC ((((.((....)).)))) | -35.7 kcal/mol | 56.3 °C
88 | GATCAGCTACCTGATC ((((((....)))))) | -40 kcal/mol | 48.9 °C
89 | GCCAGGAAACTGGC (((((....))))) | -38.2 kcal/mol | 63.2 °C
90 | GATCCGAATTCGGATC ((((((....)))))) | -43.3 kcal/mol | 60.2 °C
91 | GCACACGAAAGTGAATGC ((((((....)))..))) | -23.9 kcal/mol | 42.8 °C
92 | GATCAAATGTTTGATC ((((((....)))))) | -34.6 kcal/mol | 45.1 °C
